Compound activity as filed in PubChem.
ARFGAP1 inh = inhibitors of rat ARFGAP1 GAP activity, primary screen, biochemical, fluorescence polarization, GDP tracer. ADP-ribosylation factor GTPase-activating protein 1 (Rattus norvegicus), Q62848. Arfgap1-stimulated ARF1 GTP hydrolysis, GDP FP detection. inhibition, % at 16.5 µM. actives 0.26% (n = 360,000);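 active means inhibition above a per-plate limit, mean inhibition of low control wells plus 3 SD, cut at about 25% in these data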
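Material: rat Arfgap1 catalytic domain, aa 1-136; also added: human ARF1(Δ1-17)-GTP substrate; compound dosing: one concentration, 16.5 µM, DMSO 1.26%; incubation: GTP hydrolysis reaction 2 h at 25 °C; measured by: Tracer-displacement fluorescence polarization with EDTA stop, 620/688 nm; evaluation: % inhibition from polarization; repeats: one replicate per compound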
PREPL inh = PREPL enzyme inhibitors, primary screen, biochemical, fluorescence polarization; Prolyl endopeptidase-like (Homo sapiens), Q4J6C6; actives 0.68% (n = 320,000); AID 2751, 2010; recombinant PREPL, fluorescence polarization activity-based probe; inhibition, % at 5.96 µM
ASAP1 inh = inhibitors of human ASAP1 ArfGAP activity, primary screen, biochemical, fluorescence polarization | Arf-GAP with SH3 domain, ANK repeat and PH domain-containing protein 1 (Homo sapiens), … | ASAP1-stimulated ARF1 GTP hydrolysis, GDP FP detection | inhibition, % at 16.5 µM | actives 0.19% (n = 360,000); in the data active means inhibition above about 25%
IDE cell activ = human IDE activators in live cells, primary screen, fluorescence polarization, HEK cells, FAbeta-B substrate; Insulin-degrading enzyme (Homo sapiens), P14735; FAbeta-B cleavage; 0% vehicle, 100% cell-free pure enzyme wells; activation, % at 5.96 µM; actives 0.073% (n = 340,000); AID 493087, 2011;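 active means activation above the mean of all tested compounds plus 3 SD, set per screening campaign, cut at about 17% in these data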
IDE inh = human IDE inhibitors in live cells, primary screen, fluorescence polarization, HEK cells, FAbetaB substrate. actives 0.41% (n = 320,000). inhibition, % at 5.59 µM. FAbetaB cleavage;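 active means percent inhibition above the average of all tested compounds plus 3 SD, set per screening campaign, cut at about 16% in these data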;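 further: IDE supplied by intact live HEK cells; FP after avidin binding of uncleaved biotin substrate so inhibition keeps polarization high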
PREPL inh cf = human PREPL enzyme inhibitors, confirmation, biochemical, fluorescence polarization | inhibition, % at 5.96 µM | shares compounds with PREPL inh | actives 67% (n = 2,000) | recombinant PREPL, fluorescence polarization activity probe
Numbers stand for hits; . = inactive; / = no result given; + = active, no number. Rows were chosen to be rich in hits. Some 1.2% of all compounds tested hit in one or more screens of this group. Unless noted, no stated cut-off is given here; in the data, active means inhibition above about 43%; inactive means the rest.

SMILES	ARFGAP1 inh	PREPL inh	ASAP1 inh	IDE cell activ	IDE inh	PREPL inh cf
COc1ccc(S(=O)(=O)NCC2CCCN(C(=O)C3CCCC3)C2)cc1 (configuration not stated)	.	.	.	.	.	/
Cc1cc(/C=N/NC(N)=S)c(C)n1-c1ccc(Br)cc1	.	53.5	.	.	.	45.3
COc1ccc(OC)c(S(=O)(=O)NCC(c2cccs2)N2CCc3ccccc3C2)c1 (configuration not stated)	.	.	.	.	.	/
Cc1ccc(C(=O)Nc2cccc(C(F)(F)F)c2)cc1NC(=O)c1c[nH]c2cc(C(F)(F)F)ccc2c1=O	.	.	.	.	.	/
COc1ccc(NC(=O)C2Cc3c(-c4ccc(NC(C)=O)cc4)ccnc3O2)cn1 (configuration not stated)	.	/	.	/	/	/
CCOC(=O)c1ccc(S(=O)(=O)N2CCN(C3CC(=O)N(c4ccc(OC)cc4)C3=O)CC2)cc1 (configuration not stated)	.	/	.	.	/	/
CCCCNc1cccc2c1S(=O)(=O)N[C@@H](CC(C)C)CO2	.	/	.	/	/	/
Cc1cc(N)ccc1-n1c(C)ccc1C	.	59	.	.	.	.
NC(=O)Nc1ccc(C(=O)OCC(=O)N2CCc3ccccc3C2)cc1	.	.	.	.	.	/
COc1ccc(C(=O)NC2CCSc3ccccc32)cc1S(=O)(=O)N1CCOCC1 (configuration not stated)	.	.	.	.	.	/
Nc1c(C(=O)NCc2ccc(F)cc2)c2nc3ccccc3nc2n1CCCN1CCOCC1	.	61	.	.	.	46
O=[N+]([O-])c1ccc2c(c1)CCCO[C@]21O[C@H](CCO)C[C@H](O)[C@H]1O	.	/	.	/	/	/
Cc1ccc(-c2nc(Nc3cccc(C)c3)sc2CC(=O)O)cc1	.	.	.	.	.	/
CSc1nc(-c2ccccc2)cn1-c1ccc(NC(C)=O)cc1	.	.	.	.	.	/
Cc1cc2c(N)cccc2nn1	.	68	.	.	.	.
CSCC[C@H](CO)NC(=O)[C@H]1O[C@@H](n2cnc3c(N)ncnc32)[C@H](O)[C@@H]1O	.	/	.	/	/	/
Cc1cc(C)nc(NN2C(=O)C=CC2=O)n1	/	.	/	.	.	/
CC(=O)c1c[nH]c(C(=O)NCc2ccccc2Cl)c1	.	.	.	.	.	/
C[C@H](CO)N1C[C@H](C)[C@@H](CN(C)C(=O)Nc2ccc(C(F)(F)F)cc2)Oc2ccc(NS(=O)(=O)c3cn(C)cn3)cc2C1=O	.	47	.	.	.	.
CC1CCN(c2c(NCc3ccc(C(=O)N4CCN(C5CCCCC5)CC4)cc3)c(=O)c2=O)CC1	.	.	.	.	.	/
CCOC(=O)/C(=C/c1ccc(OC(=O)c2ccccc2)cc1)C(C)=O	.	.	.	.	.	/
O=C(NCCc1ccccc1)c1ccc2c(c1)S(=O)(=O)c1cc(Cl)ccc1C2=O	.	56.2	.	.	.	.
Cc1ccc(C2(C)NC(=O)N(CC(=O)N(c3ccccc3)C3CCS(=O)(=O)C3)C2=O)cc1 (configuration not stated)	.	51	.	.	.	.
COC(=O)c1cc2c(c3c4cc(C)ccc4n(C(=O)c4ccccc4)c13)C(=O)N(Cc1ccccc1)C2	.	/	.	/	/	/
CCc1ccc(C2CC(c3ccc(F)cc3)Nc3nc(N)nn32)cc1 (configuration not stated)	.	.	.	.	.	/
SMILES	ARFGAP1 inh	PREPL inh	ASAP1 inh	IDE cell activ	IDE inh	PREPL inh cf
COc1ccc(-c2ncn(CCc3ccccc3OC)c2C(C)C)cc1	.	/	.	/	/	/
O=C(c1ccccc1)N1CCN(c2ccc([N+](=O)[O-])c(NCc3cccnc3)c2)CC1	.	.	.	19.8	.	/
COCCCNC(=O)c1c(NC(=O)c2cccs2)sc2c1CCCC2	.	44	.	.	.	.
Cc1ccc2c(c1)C1CN(C)CCC1N2Sc1ccccc1[N+](=O)[O-] (configuration not stated)	.	45.1	.	.	.	.
COc1ccc(C2CC(c3cccc(C)c3)n3nc(N)nc3N2)cc1 (configuration not stated)	.	55	.	.	.	59
Cc1cccc(C)c1N1C(=O)CC(Sc2ccccc2N)C1=O (configuration not stated)	.	/	.	/	/	/
COc1cccc(N2CC(C(=O)Nc3nnc(SCCN4CCOCC4)s3)CC2=O)c1 (configuration not stated)	.	.	.	.	.	/
CN(C)c1ccccc1C(=O)N1CCC(n2nccc2NC(=O)C2CC2)CC1	.	.	.	.	.	/
c1ccc(COc2ccc3nocc3c2)cc1	.	.	.	.	.	/
Cc1ccc(C)c(C(=O)OCC(=O)Nc2cccc(S(=O)(=O)NC3=NCCCCC3)c2)c1	.	46.4	.	.	.	.
Cc1[nH]c2ccccc2c1C(c1ccncc1)N1CCN(c2ccccn2)CC1 (configuration not stated)	.	+	.	.	.	.
Cc1ccc2nc(-c3sc4nc(C)cc(C)c4c3N)[nH]c2c1	.	73	.	.	.	.
COc1cc(/C=C(\C#N)c2ccccn2)ccc1OCc1ccccc1Cl	.	47.1	.	.	.	.
O=c1c2ccccc2c(C=NCCCN2CCOCC2)c(O)n1Cc1ccccc1	.	.	.	.	.	/
O=C(C1=C[C@@H](c2ccc(C(F)(F)F)cc2)C[C@@H](OCc2ccc(CO)cc2)O1)N1CCOCC1	.	55	.	.	.	48
Cc1noc(C)c1S(=O)(=O)N(C)C[C@H]1Oc2c(NC(=O)Nc3ccc(C(F)(F)F)cc3)cccc2C(=O)N([C@H](C)CO)C[C@@H]1C	.	52	.	.	.	59
COc1ccc(OC)c(Nc2nc(NCCCN(C)C)nc(N)c2[N+](=O)[O-])c1	.	47	.	.	.	.
Cc1ccc([C@H]2C[C@H](n3cc(C4CC4)nn3)[C@@H](O)CN2CC2CCCCC2)cc1	.	/	.	/	/	/
COc1ccc(C2=Nn3c(nnc3-c3ccccc3Cl)SC2)cc1OC1CCOC1 (configuration not stated)	.	.	.	.	.	/
O=C(NC1CC1)C1=C[C@@H](c2ccc(C(F)(F)F)cc2)C[C@@H](OCc2ccc(CO)cc2)O1	.	47	.	.	.	.
C#Cc1ccc([C@@H]2C=C(C(=O)N3CCOCC3)O[C@H](OCc3ccc(CO)cc3)C2)cc1	.	45	.	.	.	44
O=C(CNC(=O)c1ccco1)NCC(c1ccco1)N1CCCCC1 (configuration not stated)	.	73	.	.	.	.
N#Cc1ncc(Cc2ccccc2)nc1C#N	.	52	.	.	.	.
Cc1cccc(C(=O)NCCN2CCOCC2)c1[N+](=O)[O-]	.	.	.	27.9	.	/
Cc1cc(=O)[nH]c(N/N=C/c2c[nH]c3ccccc23)n1	.	.	.	.	.	/
